Results pooled from the literature.
Protocols differ between the studies behind these lines.
Target: Serine/threonine-protein kinase BRSK1 (BRSK1, Homo sapiens, UniProt Q8TDC3)
One construct used (Q8TDC3 1-778): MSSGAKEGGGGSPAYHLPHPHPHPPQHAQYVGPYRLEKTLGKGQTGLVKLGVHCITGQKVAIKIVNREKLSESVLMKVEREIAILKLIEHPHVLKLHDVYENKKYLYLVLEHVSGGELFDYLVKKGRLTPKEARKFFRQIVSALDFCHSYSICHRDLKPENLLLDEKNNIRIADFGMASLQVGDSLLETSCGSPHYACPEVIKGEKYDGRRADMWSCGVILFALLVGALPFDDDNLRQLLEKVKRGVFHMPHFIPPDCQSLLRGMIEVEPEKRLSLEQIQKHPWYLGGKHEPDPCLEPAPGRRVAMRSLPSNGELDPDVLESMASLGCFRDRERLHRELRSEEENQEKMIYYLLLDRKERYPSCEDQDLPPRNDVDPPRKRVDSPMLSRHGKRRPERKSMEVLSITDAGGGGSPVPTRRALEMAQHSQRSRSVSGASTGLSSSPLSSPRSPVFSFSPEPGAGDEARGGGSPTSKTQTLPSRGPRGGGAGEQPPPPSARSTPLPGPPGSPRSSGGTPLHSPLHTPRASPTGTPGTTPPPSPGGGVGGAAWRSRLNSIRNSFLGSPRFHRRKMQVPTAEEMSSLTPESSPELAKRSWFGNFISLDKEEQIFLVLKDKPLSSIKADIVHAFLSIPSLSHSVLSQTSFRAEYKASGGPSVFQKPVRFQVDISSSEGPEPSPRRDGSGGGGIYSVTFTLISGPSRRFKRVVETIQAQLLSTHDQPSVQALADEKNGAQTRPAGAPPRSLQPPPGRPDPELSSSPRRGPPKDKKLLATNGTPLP

observed	mode	technique	tested at	endpoint	value	SMILES
enzyme activity	inhibitor		0.1 µM	inhibition	1.7%	CC/C(=N\NC(=O)NCc1cccc(O)c1)c1ccc(O)c(C)c1O
cell-free assay			0.5 µM	remaining signal	46.8%	N#CCCc1ccc2c(c1)-c1[nH]c3ccc([N+](=O)[O-])cc3c1CC(=O)N2
enzyme activity	inhibitor		10 µM	remaining activity	40%	CCCOc1ccc(OC)c(F)c1C(=O)c1ccc(C(=O)N[C@@H]2CNC[C@H]2NC(=O)c2ccc3[nH]ncc3c2)cc1
enzyme activity	inhibitor		10 µM	remaining activity	85%	Cn1c(=O)n(-c2ccc(C(C)(C)C#N)cc2)c2c3cc(-c4cnc5ccccc5c4)ccc3ncc21
cell-free assay		competition with immobilised ligand	1 µM	remaining binding	88.9%	CCCCN(CCCC)C(=O)CN1C[C@@H](c2cc(OC)c3c(c2)OCO3)[C@H](C(=O)O)[C@H]1CC(C)(C)CCC
enzyme activity	inhibitor		5 µM	remaining activity	99.4%	O=C(Nc1cnn(-c2csc(C(=O)NC3COC3)c2)c1)Nc1c(F)cccc1Cl
cell-free assay		competition with immobilised ligand	1 µM	remaining binding	100%	Cc1nc(Cc2cccc(C(F)(F)F)c2)sc1-c1ccc(C(N)=O)nc1
cell-free assay	inhibitor		20 µM	remaining signal	8.4%	Nc1ncnc2occ(-c3ccc(NC(=O)Nc4cc(C(F)(F)F)ccc4F)cc3)c12
enzyme activity	inhibitor		23.5 nM	remaining activity	83%	Cc1ccc(C(=O)Nc2ccc(CN3CCN(C)CC3)c(C(F)(F)F)c2)cc1C#Cc1cnc2cccnn12
enzyme activity	inhibitor		10 µM	remaining activity	161%	FC(F)c1nc2ccccc2n1-c1nc(N2CCOCC2)nc(N2CCOCC2)n1
enzyme activity	inhibitor		10 µM	inhibition	36%	Cc1ccc(Nc2nccc(N(C)c3ccc4c(C)n(C)nc4c3)n2)cc1S(N)(=O)=O
cell-free assay		competition with immobilised ligand	1 µM	remaining binding	100%	O=C(N1CCS(=O)(=O)CC1)N1C[C@H](c2ccc(OC(F)(F)F)cc2)C[C@H](c2nc(C3CC3)no2)C1
binding			1 µM	remaining binding	100%	N[C@@H]1CCN(c2nccc(-c3cnn4ncccc34)n2)C1
enzyme activity	inhibitor		0.3 µM	inhibition	17%	CNC(=O)c1cc(Oc2ccc(NC(=O)Nc3ccc(Cl)c(C(F)(F)F)c3)cc2)ccn1
enzyme activity	inhibitor	radiometric	1 µM	remaining activity	102%	CC(C)(C)c1nc2c(s1)c1nc(N)ncc1c1ccc(NS(=O)(=O)c3c(F)cccc3F)c(F)c12
cell-free assay		competition with immobilised ligand	1 µM	remaining binding	93%	CN(C)C(=O)Cn1cc(-c2nc(C3(c4ccc(-c5cnc(N)nc5)cc4)CC3)no2)cn1
enzyme activity	inhibitor	radiometric	5 µM	activity vs control	82%	FC(F)(F)Oc1cccc(-c2cnc3ccc(-c4ccncc4)nn23)c1
cell-free assay		competition with immobilised ligand	1 µM	remaining binding	91%	NS(=O)(=O)c1cc(NC(=O)Cc2ccccc2)ccc1Oc1cccc(Cl)c1
enzyme activity	inhibitor		1 µM	inhibition	1%	COc1cc2ncnc(Nc3ccc(Oc4ccccc4)cc3C)c2cc1OC
cell-free assay		competition with immobilised ligand	1 µM	remaining binding	55%	CCc1ccccc1C(=O)Nc1n[nH]c2c(C)c(F)c(C3C(C#N)=C(C)N(C)C(C)=C3C#N)cc12
enzyme activity	inhibitor		1 µM	remaining activity	98.1%	CC(C)(O)[C@H]1CC[C@H](Nc2ccc3ncc(-c4cccc(C(F)(F)F)c4)n3n2)CC1
enzyme activity	inhibitor		0.1 µM	activity vs control	123%	Cc1cc(NC(=O)c2cccc3cc(-c4cccc5[nH]nc(N)c45)ccc23)ccc1F
cell-free assay		competition with immobilised ligand	1 µM	remaining binding	100%	C[C@H](c1ccc(F)cc1)N(Cc1cccc(C(=O)O)c1)C(=O)c1cnc2ccccc2c1
enzyme activity	inhibitor		0.3 µM	inhibition	27%	CCN(CC)CCNC(=O)c1c(C)[nH]c(/C=C2\C(=O)Nc3ccc(F)cc32)c1C
cell-free assay			0.5 µM	remaining signal	94.3%	O=C1NC(=O)c2cc(Nc3ccc(F)cc3)c(Nc3ccc(F)cc3)cc21
cell-free assay		competition with immobilised ligand	0.1 µM	remaining binding	100%	C[C@H](c1ccnc(Nc2nc3ccc(-c4cc(N(C)C)ncn4)cc3[nH]2)c1)N1CCN(C(=O)CC(F)(F)F)CC1
enzyme activity	inhibitor		1 µM	activity vs control	92%	COc1cc(/C=C/C(=O)CC(=O)/C=C/c2ccc(O)c(OC)c2)ccc1O
